High-throughput results from PubChem.
KCNQ1 block = human KCNQ1 channel inhibition | P51787 | CHO-K1 KCNQ1, FluxOR thallium flux fluorescence; hits give high values | B-score at 10 µM | actives 1.3% (n = 310,000);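 active means compounds whose thallium flux B-score, printed positive for inhibition, exceeds three library SD while starting fluorescence stays within three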;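 further: channel opened by potassium depolarization with thallium stimulus after 20 min compound exposure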
KCNQ1 act = potentiates or activates the human KCNQ1 potassium channel; P51787; actives 0.35% (n = 310,000); B-score at 10 µM; CHO-K1 KCNQ1, thallium flux FluxOR fluorescence; hits give high values; AID 2648;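 active means fluorescence ratio B-score, a plate-corrected score, at least three library SD, with initial intensity B-score within 5 SD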
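System: CHO-K1 cells stably expressing KCNQ1 / Medium: assay buffer for compound exposure, DMSO matched across wells / Reagent: thallium- and potassium-containing depolarizing buffer / Compound: one concentration, matched DMSO / Incubation: 20 min compound pretreatment at room temperature / Measured by: kinetic FluxOR fluorescence, 10 s baseline plus 110 s post-stimulus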
hERG protect = shields human hERG channel from block by proarrhythmic agents; Q12809; CHO-hERG, FluxOR thallium flux, dofetilide IC70 present; activation (rescue from dofetilide block), less the hit threshold, % at 10 µM; actives 0.51% (n = 310,000); AID 1511;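 active means activation above the mean of controls blocked by dofetilide plus 5 SD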;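 further: thallium influx through hERG after potassium depolarization seen as dye fluorescence rise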
KCNK9 block = human KCNK9 channel inhibition. Q9NPC2. HEK293 KCNK9, FluxOR thallium flux fluorescence; hits give low values. B-score at 10 µM. actives 1.2% (n = 310,000). AID 488922;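 active means ratio B-score over 3 SD below the library mean, with starting fluorescence within 5 SD of its mean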;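 further: negative B-score means less thallium flux so channel inhibition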
KCNK3 block = human KCNK3 channel inhibition, primary screen. O14649. CHO-KCNK3 thallium flux, FluxOR fluorescence; hits give low values. B-score at 10 µM. actives 0.84% (n = 340,000);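 active means B-score under library mean minus 4 SD, starting fluorescence ratio at most library mean plus 5 SD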;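 further: more negative B-score means stronger inhibition of thallium flux through KCNK3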
Kir21 inh = Kir2.1 (mouse) channel inhibition | HEK293-Kir2.1, FluxOR thallium flux fluorescence; hits give low values | B-score at 10 µM | actives 0.85% (n = 310,000);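 active means fluorescence ratio B-score at or below minus 3 SD of library scores, with starting-brightness B-score within 2 SD, cut at about -4.2 in these data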;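 further: channel flux triggered by added potassium and thallium sulfate stimulus; B-score of peak minus minimum fluorescence over baseline after thallium stimulus; more negative B-score means stronger Kir2.1 block with less thallium influx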
Target sequence (P35561 whole entry, looked up): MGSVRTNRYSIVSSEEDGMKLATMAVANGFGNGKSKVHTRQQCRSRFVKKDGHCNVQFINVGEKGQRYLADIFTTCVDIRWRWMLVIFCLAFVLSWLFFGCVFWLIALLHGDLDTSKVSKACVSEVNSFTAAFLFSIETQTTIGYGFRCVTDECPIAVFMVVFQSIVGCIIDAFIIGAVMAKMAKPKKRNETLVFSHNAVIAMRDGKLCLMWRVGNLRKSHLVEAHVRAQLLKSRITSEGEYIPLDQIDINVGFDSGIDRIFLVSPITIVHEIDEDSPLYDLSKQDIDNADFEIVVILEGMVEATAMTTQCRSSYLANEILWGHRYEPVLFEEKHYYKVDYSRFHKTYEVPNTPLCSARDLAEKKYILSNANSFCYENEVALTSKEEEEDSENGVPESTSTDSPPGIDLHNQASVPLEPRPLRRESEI
KCNQ1 inh valid = human KCNQ1 channel inhibition, validation assay; AID 588353; KCNQ1 cell line, FluxOR thallium flux fluorescence; actives 93% (n = 1,600); inhibition, % at 10 µM; shares compounds with KCNQ1 block;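 active means primary screen active, with duplicate mean exceeding buffer control mean plus 3 SD of buffer wells, cut at about 28% in these data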
CHO KCNQ1 ctr = counter-screen for KCNQ1 inhibitors: effect in parental CHO cells; shares compounds with KCNQ1 block; parental CHO-K1, FluxOR thallium flux fluorescence ratio; hits give low values; zero means no signal rise above baseline; fluorescence ratio (Tl flux) at 10 µM; actives 21% (n = 1,600); AID 588366;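 active means mean of duplicate thallium-flux fluorescence ratios in parental host cells more than 5 SD below the buffer control mean, cut at about 0.38 in these data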;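 further: ratio is peak minus minimum fluorescence divided by baseline fluorescence; actives read low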
KCNQ1 ephys val = human KCNQ1 inhibition validated by electrophysiology | AID 624120 | actives 20% (n = 490) | KCNQ1-CHO cells, automated patch clamp current | shares compounds with KCNQ1 block | calls only at 10 µM;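 active means KCNQ1 current drop exceeding 3 SD of negative control wells, seen in both duplicate runs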;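 further: steady state current during a 2 s step from -80 to +40 mV; negative values mean current inhibition and positive values mean potentiation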
KCNQ2 spec = rat KCNQ2 inhibition in KCNQ1 inhibitor specificity screen; actives 71% (n = 1,600); KCNQ2 cells, FluxOR thallium flux fluorescence; shares compounds with KCNQ1 block; inhibition, % at 10 µM;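 active means mean percent inhibition of the KCNQ2 thallium signal more than 5 SD above the buffer-only control wells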;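 further: KCNQ2 expressed in CHO cells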
KCNQ1 KCNE1 spec = KCNQ1 inhibitor that also blocks human KCNQ1/KCNE1 channel. inhibition, % at 10 µM. actives 77% (n = 1,600). KCNQ1/KCNE1 cells, FluxOR thallium flux fluorescence. shares compounds with KCNQ1 block;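 active means mean percent inhibition of duplicate wells above the buffer-only control mean plus 3 SD of those controls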
Large screens that a line does not name were inactive (follow-up assays come after a bar, where shown). Most compounds without a hit are left out; they make up all but 3.8% or so of the library.

O=c1cc(-c2cccs2)oc2ccc(Cl)cc12	none
COC(=O)COc1cc(OCC(=O)OC)c2c(C)c(Cl)c(=O)oc2c1	none
Cc1ccc(Cl)cc1N1CCN(C(=O)CCCn2c(=O)c3cccn3c3cccnc32)CC1	KCNQ1 block 6 | KCNQ1 inh valid 98 | CHO KCNQ1 ctr inactive | KCNQ1 ephys val inactive | KCNQ2 spec 107% | KCNQ1 KCNE1 spec 177%
Cc1cc(C)c(O)c(-c2cc(C(=O)Nc3ccc(S(=O)(=O)N4CCOCC4)cc3)[nH]n2)c1	KCNQ1 block 6 | KCNQ1 inh valid 133 | CHO KCNQ1 ctr 0.37 | KCNQ2 spec 94% | KCNQ1 KCNE1 spec active
Cc1noc(C)c1CSCC(=O)Nc1cc(Cl)ccc1N1CCCCC1	KCNQ1 block 8 | KCNQ1 inh valid 125 | CHO KCNQ1 ctr 0.38 | KCNQ2 spec 121% | KCNQ1 KCNE1 spec 174%
COc1ccc(-c2nnc(SCC(=O)N3CCCc4ccccc43)o2)cc1OC	none
CCC1CN(C(=O)NCc2ccc(F)cc2)c2cc(Cl)ccc2O1 (stereo unspecified)	none
CCOC(=O)c1ccc(NC(=S)Nc2ccc(C)cc2)cc1	none
CC[C@@]1(O)C(=O)OCc2c1cc1n(c2=O)Cc2cc3c(CN(C)C)c(O)ccc3nc2-1	KCNQ1 block 32 | KCNQ1 inh valid active | CHO KCNQ1 ctr 0.017 | KCNQ2 spec inactive | KCNQ1 KCNE1 spec inactive
O=C(CCc1ccccc1)Nc1cc(Cl)ccc1O	KCNQ1 block 9 | KCNQ1 inh valid 63 | CHO KCNQ1 ctr inactive | KCNQ2 spec inactive | KCNQ1 KCNE1 spec 90%
CCN(CC)S(=O)(=O)c1cc(NC(=O)COC(=O)CCC(=O)c2ccc(F)cc2)ccc1C	none
CC(C)(C)C1CCc2c(sc(NC(=O)c3ccncc3)c2C(N)=O)C1 (stereo unspecified)	none
O=C(c1ccco1)N(Cc1ccc([N+](=O)[O-])cc1)c1ccc(Cl)cc1	none
Cc1c(C(=O)Nc2c(F)cccc2F)sc2ncnc(N3CCN(c4ccccc4)CC3)c12	KCNQ1 block 7 | KCNQ1 inh valid 64 | CHO KCNQ1 ctr inactive | KCNQ2 spec 104% | KCNQ1 KCNE1 spec 88%
S=C(NCCc1cccc(Cl)c1)NC1CCCCC1	KCNQ1 block 8 | KCNQ1 inh valid 64 | CHO KCNQ1 ctr inactive | KCNQ2 spec 74% | KCNQ1 KCNE1 spec 56%
COC(=O)C12CC3CC(C1)CC(n1cnc(Cl)n1)(C3)C2	none
CSc1nc2ccc(NS(=O)(=O)c3ccc(Cl)s3)cc2s1	KCNQ1 block 7 | KCNQ1 inh valid 103 | CHO KCNQ1 ctr inactive | KCNQ2 spec inactive | KCNQ1 KCNE1 spec 70%
O=C1c2ccsc2SCCN1Cc1c(Cl)cccc1Cl	KCNQ1 block 8 | KCNQ1 inh valid 69 | CHO KCNQ1 ctr inactive | KCNQ2 spec 79% | KCNQ1 KCNE1 spec 86%
O=C(Nc1nc(-c2cccs2)cs1)c1cccc(S(=O)(=O)N2CCCCCC2)c1	none
O=S(=O)(NCCC1=CCCCC1)c1ccc(OC(F)(F)F)cc1	KCNQ1 block 6 | KCNQ1 inh valid 56 | CHO KCNQ1 ctr inactive | KCNQ2 spec 68% | KCNQ1 KCNE1 spec 58%
CC(C)(C)c1csc(NC(=O)C2COc3ccccc3O2)n1 (stereo unspecified)	KCNQ1 block 7 | KCNQ1 inh valid 68 | CHO KCNQ1 ctr inactive | KCNQ2 spec 60% | KCNQ1 KCNE1 spec 80%
COc1cccc(CN2CCN(C3CCN(c4ccccc4F)CC3)CC2CCO)c1 (stereo unspecified)	none
